Here are results for six compounds from publication PMC6923798 (Bioorganic chemistry, 2018).

Where two headings read alike, the source gives them in different places.

One experiment deals with STAT3. Put plainly: STAT3 activation assay. The experiment is classed as cell-based, human. Conditions: K-562 cells, 10 μM, 24 h, nuclear extracts. The method, boiled down:
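K562 cells seeded overnight in 10 cm plates, then given vehicle, test compound (10 μM) or WP1066 (positive control) for 24 h. Nuclear fractions extracted by kit. STAT3 activation measured in nuclear extracts by TransAM STAT3 ELISA per manufacturer. Mean ± SD of three independent experiments, each in triplicate.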

The subject of the next experiment is K-562. Briefly: MTT anti-proliferative assay. The class given is cell-based, human. Conditions: read-out: IC50 ± SD, K-562.
The subject of a further experiment is KG-1a. Put plainly: MTT anti-proliferative assay. The experiment is classed as cell-based, human. Particulars: read-out: IC50 ± SD, KG-1a.
Experiment [1] has as its system full NCI panel of 60 cell lines. Briefly: NCI in vitro one dose anticancer assay. The experiment is classed as cell-based, human. Conditions: 48 h; for inhibition at 10 µM: Homo sapiens, 60 cell, read-out: Mean growth inhibition %. The method, boiled down: (§1)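 NCI protocol. Test compound added once at 10−5 M to ~60 human tumour lines from nine subpanels. Incubated 48 h at 37 °C, 5% CO2, 95% air, 100% relative humidity. Endpoint by sulforhodamine B protein staining with spectrophotometric absorbance. Growth of treated cells reported as percent of untreated cells.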

A further experiment concerns Jurkat. Put plainly: MTT anti-proliferative assay. The class given is cell-based, human. Particulars: read-out: IC50 ± SD, Jurkat.
In the next experiment the target is EGFR (Homo sapiens, UniProt P00533). Put plainly: EGFR kinase assay. The class given is biochemical.
Chain of EGFR (P00533 25-1210): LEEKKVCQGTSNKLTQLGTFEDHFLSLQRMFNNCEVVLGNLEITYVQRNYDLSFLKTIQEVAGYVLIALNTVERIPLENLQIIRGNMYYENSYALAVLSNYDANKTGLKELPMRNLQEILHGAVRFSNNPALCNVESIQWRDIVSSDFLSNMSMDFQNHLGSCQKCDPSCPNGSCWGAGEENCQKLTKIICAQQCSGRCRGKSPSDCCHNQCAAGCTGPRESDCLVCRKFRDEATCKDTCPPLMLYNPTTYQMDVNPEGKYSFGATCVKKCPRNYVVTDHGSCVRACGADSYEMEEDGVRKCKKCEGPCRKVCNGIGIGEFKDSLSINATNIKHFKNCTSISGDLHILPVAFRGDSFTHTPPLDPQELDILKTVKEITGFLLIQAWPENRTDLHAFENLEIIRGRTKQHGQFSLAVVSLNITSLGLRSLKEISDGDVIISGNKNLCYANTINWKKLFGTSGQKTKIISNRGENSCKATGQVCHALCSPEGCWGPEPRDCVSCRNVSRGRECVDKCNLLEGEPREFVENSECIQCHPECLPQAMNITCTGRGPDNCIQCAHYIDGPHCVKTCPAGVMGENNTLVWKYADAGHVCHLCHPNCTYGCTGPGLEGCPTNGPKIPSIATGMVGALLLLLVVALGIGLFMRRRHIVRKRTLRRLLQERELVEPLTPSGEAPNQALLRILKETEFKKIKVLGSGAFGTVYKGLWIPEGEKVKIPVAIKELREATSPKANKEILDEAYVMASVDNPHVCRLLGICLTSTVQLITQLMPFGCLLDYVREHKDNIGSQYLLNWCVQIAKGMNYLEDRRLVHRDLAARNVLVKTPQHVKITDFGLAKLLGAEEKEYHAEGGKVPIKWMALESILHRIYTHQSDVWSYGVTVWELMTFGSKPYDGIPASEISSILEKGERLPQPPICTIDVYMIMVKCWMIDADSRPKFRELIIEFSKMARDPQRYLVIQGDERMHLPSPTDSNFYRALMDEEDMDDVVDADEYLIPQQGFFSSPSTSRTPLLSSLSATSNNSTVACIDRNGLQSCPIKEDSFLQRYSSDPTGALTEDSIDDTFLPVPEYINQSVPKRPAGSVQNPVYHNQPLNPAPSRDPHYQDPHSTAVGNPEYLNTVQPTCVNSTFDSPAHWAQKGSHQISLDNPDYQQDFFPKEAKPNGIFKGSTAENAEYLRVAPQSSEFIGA
In another experiment the target is c-Src (Homo sapiens, UniProt P12931). Put plainly: Src kinase assay. The experiment is classed as biochemical.
Chain of c-Src (P12931 whole entry): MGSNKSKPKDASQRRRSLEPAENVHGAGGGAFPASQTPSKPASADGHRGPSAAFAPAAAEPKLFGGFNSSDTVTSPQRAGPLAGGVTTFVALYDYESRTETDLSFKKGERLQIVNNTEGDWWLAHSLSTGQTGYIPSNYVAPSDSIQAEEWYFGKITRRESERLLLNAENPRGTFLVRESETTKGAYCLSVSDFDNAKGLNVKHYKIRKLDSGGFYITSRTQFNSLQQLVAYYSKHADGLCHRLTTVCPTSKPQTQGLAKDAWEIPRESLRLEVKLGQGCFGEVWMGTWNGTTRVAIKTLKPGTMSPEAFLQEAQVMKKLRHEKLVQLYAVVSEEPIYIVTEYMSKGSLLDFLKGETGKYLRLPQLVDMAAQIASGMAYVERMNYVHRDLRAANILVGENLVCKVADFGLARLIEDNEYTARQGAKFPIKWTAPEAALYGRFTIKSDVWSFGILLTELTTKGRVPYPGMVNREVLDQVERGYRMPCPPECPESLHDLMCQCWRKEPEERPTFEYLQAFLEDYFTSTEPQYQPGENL
A further experiment deals with RPMI-8226 cell line. Put plainly: NCI in vitro one dose anticancer assay. The class given is cell-based. Conditions: Homo sapiens, RPMI-8226, 48 h, read-out: % growth inhibition. The method, boiled down:
as §1

The test system of the next experiment is SR cell line. Briefly: NCI in vitro one dose anticancer assay. The class given is cell-based. Particulars: Homo sapiens, 48 h, read-out: % growth inhibition. The procedure, abridged:
as §1

Another experiment relates to IL-6. Briefly: IL-6 ELISA in K-562 cells. Conditions: Homo sapiens, K562, 24 h, read-out: IL-6 protein levels (% of control). The experiment is classed as cell-based, human. The method, boiled down:
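K-562 cells exposed 24 h to vehicle (DMSO), test compound at 10 μM or dexamethasone (positive control). IL-6 secreted into cell-free supernatant quantified by human IL-6 ELISA kit. Expressed as % of vehicle control, mean ± SD of three independent experiments, each in triplicate. Time course: in 12-well plates, medium changed when compound (10 μM) added, and media sampled at 0, 1, 4, 8, 12, 24, 48 h.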

A further experiment has as its system K-562 cell line. Put plainly: NCI in vitro one dose anticancer assay. Particulars: Homo sapiens, K562, 48 h, read-out: % growth inhibition. The experiment is classed as cell-based. The method, boiled down:
as §1

The test system of the next experiment is MOLT-4 cell line. Put plainly: NCI in vitro one dose anticancer assay. The experiment is classed as cell-based. Particulars: Homo sapiens, MOLT-4, 48 h, read-out: % growth inhibition. The procedure, abridged:
as §1

The term IC50 denotes the concentration at which inhibition is half-maximal. For the compound `O=C(CSc1nnc(-c2ccccc2)o1)Nc1ccc(C(=O)C=Cc2ccccc2)cc1` [Compound 8a, N-(4-(3-Phenyl)acryloyl)phenyl-2-((5-phenyl-1,3,4-oxadiazol-2-yl)thio)-acetamide], the “inhibition of STAT3 activation” value in the experiment with STAT3 is recorded as “most effective”. Besides, the IC50 with K-562 (MTT, 24 h treatment) turned out to be 7.21 ± 0.35 µM; in the experiment with KG-1a (MTT, 24 h treatment), 8.85 ± 0.22 µM; in the experiment with Jurkat (MTT, 24 h treatment) it was 8.47 ± 1.03 µM; on EGFR (read-out: EGFR (IC50 μM), PGT substrate, ATP 50 μM), 1.23 ± 0.25 µM; on c-Src (read-out: Src (IC50 μM), PGT substrate, ATP 50 μM), 4.5 ± 1.2 µM. The “Mean growth inhibition %” value in experiment [1] (10 μM, SRB, mean over NCI 60 cell line panel) came to 37.77%.
Usually inhibition stands for the drop in the measured response relative to a control, in per cent. With `O=C(CSc1nnc(-c2ccc(Cl)cc2)o1)Nc1ccc(C(=O)C=Cc2ccccc2)cc1` [Compound 8e, 2-((5-(4-Chlorophenyl)-1,3,4-oxadiazol-2-yl)thio)-N-(4-cinnamoylphenyl)acetamide], the inhibition at 10 µM with RPMI-8226 cell line lay in the range of 31.3 to 144%; in the experiment on SR cell line, 32.9 to 160%. Moreover, the IC50 was 93.3 ± 5.21 µM in the experiment on K-562 (Homo sapiens, K562, 24 h); above 100 µM in the experiment with KG-1a (Homo sapiens, KG-1a, 24 h); above 100 µM in the experiment with Jurkat (Homo sapiens, Jurkat, 24 h); 59.4 ± 5.63 µM against EGFR; 74.4 ± 3.6 µM at c-Src. In the experiment with IL-6, the activity at 10 µM is 82 to 98%.
Regarding `COc1ccc(-c2nnc(SCC(=O)Nc3ccc(C(=O)C=Cc4cc(OC)c(OC)c(OC)c4)cc3)o2)cc1` [Compound 8n, 2-(5-(4-Methoxyphenyl)-1,3,4-oxadiazol-2-ylthio)-N-(4-(3-(3,4,5-tri-methoxyphenyl)acryloyl)phenyl)acetamide], the values for the inhibition at 10 µM (in the experiment on SR cell line; with K-562 cell line; in experiment [1]) were 32.9 to 160%, 35.8 to 152% and 27.3%, respectively. The “inhibition of STAT3 activation” value in the experiment with STAT3 is recorded as “most effective”. Further, the IC50 in the experiment on K-562 (Homo sapiens, K562, 24 h) stood at 10.2 ± 0.94 µM; in the experiment with KG-1a (Homo sapiens, KG-1a, 24 h) it was 16 ± 0.96 µM; in the experiment with Jurkat (Homo sapiens, Jurkat, 24 h), 13.15 ± 0.08 µM; on EGFR, 2.35 ± 0.95 µM; against c-Src, 6.24 ± 0.86 µM. Moreover, the activity at 10 µM in the experiment on IL-6 was 20 to 23%.
Turning to `COc1ccc(-c2nnc(SCC(=O)Nc3ccc(C(=O)C=Cc4ccc(Cl)cc4)cc3)o2)cc1OC` [Compound 8p, N-(4-(3-(4-chlorophenyl)acryloyl)phenyl)-2-((5-(3,4-dimethoxyphenyl)-1,3,4-oxadiazol-2-yl)thio)acetamide], the inhibition at 10 µM is 31.3 to 144% with RPMI-8226 cell line, 31.9 to 108% in the experiment with MOLT-4 cell line, 32.9 to 160% in the experiment on SR cell line and 28.2% in [1]. Besides, the “inhibition of STAT3 activation” value with STAT3 is recorded as “moderate activities”. Also, the IC50 with K-562 (Homo sapiens, K562, 24 h) is 16.1 ± 1.08 µM; in the experiment on KG-1a (Homo sapiens, KG-1a, 24 h) it was 22.5 ± 1.07 µM; in the experiment on Jurkat (Homo sapiens, Jurkat, 24 h), 17.2 ± 0.79 µM; at EGFR, 13.3 ± 0.65 µM; against c-Src, 13.7 ± 0.89 µM. In addition, the activity at 10 µM in the experiment with IL-6 was in the range of 30 to 75%.
`COc1ccc(-c2nnc(SCC(=O)Nc3ccc(C(=O)C=Cc4cc(OC)c(OC)c(OC)c4)cc3)o2)cc1OC` [Compound 8s, 2-((5-(3,4-Dimethoxyphenyl)-1,3,4-oxadiazol-2-yl)thio)-N-(4-(3-(3,4,5-trimethoxyphenyl)acryloyl)phenyl)acetamide]: the inhibition at 10 µM lay within 31.3 to 144% with RPMI-8226 cell line, 32.9 to 160% with SR cell line and 35.8 to 152% with K-562 cell line. The “inhibition of STAT3 activation” value with STAT3 is “moderate activities”. Also, the IC50 with K-562 (Homo sapiens, K562, 24 h) is 15.1 ± 0.25 µM; in the experiment with KG-1a (Homo sapiens, KG-1a, 24 h), 32.1 ± 0.64 µM; in the experiment with Jurkat (Homo sapiens, Jurkat, 24 h), 25.1 ± 0.45 µM; against EGFR, 12.3 ± 0.8 µM; against c-Src it was 15.3 ± 1.25 µM. Besides, in the experiment with IL-6, the activity at 10 µM fell in the range of 30 to 75%.
For the compound `COc1cc(C=CC(=O)c2ccc(NC(=O)CSc3nnc(-c4cc(OC)c(OC)c(OC)c4)o3)cc2)cc(OC)c1OC` [Compound 8x, 2-((5-(3,4,5-Trimethoxyphenyl)-1,3,4-oxadiazol-2-yl)thio)-N-(4-(3-(3,4,5-trimethoxyphenyl)acryloyl)phenyl)acetamide], the inhibition at 10 µM in the experiment on RPMI-8226 cell line was in the range of 31.3 to 144%; with SR cell line it was 32.9 to 160%. For the same compound, the “inhibition of STAT3 activation” value in the experiment with STAT3 is reported as “moderate activities”. In addition, the IC50 in the experiment with K-562 (Homo sapiens, K562, 24 h) is 62.1 ± 3.07 µM; in the experiment with KG-1a (Homo sapiens, KG-1a, 24 h), 71.5 ± 1.18 µM; in the experiment with Jurkat (Homo sapiens, Jurkat, 24 h), 69.17 ± 0.15 µM; against EGFR, 20.5 ± 1.35 µM; against c-Src it was 35.1 ± 3.26 µM. Besides, the activity at 10 µM with IL-6 fell in the range of 30 to 75%.
